# Only some compounds are listed: those with a hit (about 0.7% of all), similar ones and a draw of the others.
# CaV13 ICDI inh = Primary screen for inhibitors of IQ motif and Ca2+-dependent inactivation inhibitor domain binding in CACNA1D, Förster resonance energy transfer in living cells, …; HEK cells, CFP/YFP FRET ICDI-IQ, plate reader, 10 min; percent FRET-ratio fall versus neutral wells; inhibition, % at 12.3 µM; hit rate 0.098% among 340,000; AID 743397;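 active = mean replicate inhibition of at least 30% and at least 1% of replicates passing that level; inconclusive = only one of the two criteria is met; inactive = neither criterion is met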;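 also: 0% = median of the neutral control wells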
# FN deposition inh = fibronectin deposition inhibition. AH1F fibroblasts, Alexa488-fibronectin deposition fluorescence, overnight. inhibition, % at 12.6 µM. hit rate 0.086% among 350,000. AID 743247;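 active = mean inhibition across replicates of 30% or more, regardless of how many single replicates reach that level; inconclusive = mean under 30% yet at least half of replicates reach 30%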;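 also: positive control wells lacked labelled fibronectin entirely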
#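 Assay system: AH1F fibroblasts / Quantity: 10000 cells per well / Medium: DMEM plus 2% serum, read in PBS / Reagent: labelled fibronectin 24 nM / Dosing: single dose, pinned / Times: 1 h cell attachment, overnight exposure to compound and label / Signal: fluorescence, ex 485 nm, em 525 nm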
# RAD52 inh = blocks human RAD52 DNA annealing | hit rate 0.46% among 360,000 | inhibition, % at 18.7 µM | AID 651710 | recombinant RAD52 DNA annealing, FRET fluorescence;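 active = every replicate showing at least 50% inhibition; inconclusive = mean inhibition at least 50% but not in every replicate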
# N-glyco inh = N-linked glycosylation inhibition. D54 ERlucT glycosylation luciferase reporter, 24 h; percent of 100 nM tunicamycin response. reporter increase, % at 12.5 µM. hit rate 0.23% among 360,000;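 active = mean luciferase reporter signal, scaled so untreated is 0 and the glycosylation-blocking control 100, at or above a set limit in every replicate; inconclusive = mean reaches the limit but not every replicate does; inactive = mean below the limit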;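 also: luciferase carries N-glycosylation sites so blocking glycosylation raises the light; 0% = median of neutral control wells and 100% = median of 100 nM tunicamycin wells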
# RAD54 branch = inhibitors of human RAD54 branch migration | inhibition, % at 10.4 µM | AID 602329 | Q92698 | hit rate 0.14% among 360,000 | RAD54 Holliday junction branch migration, FAM/BHQ fluorescence;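 active = mean normalized replicate activity at least 40 and at least half of replicates scoring 40 or more; inconclusive = only one of the two criteria met; inactive = mean below 40 and under half of replicates reaching 40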;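 also: 0% = median of neutral control wells and 100% = median of positive control wells; inhibitors cause a drop in the FAM fluorescence signal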
# Target sequence (Q92698 whole entry, looked up): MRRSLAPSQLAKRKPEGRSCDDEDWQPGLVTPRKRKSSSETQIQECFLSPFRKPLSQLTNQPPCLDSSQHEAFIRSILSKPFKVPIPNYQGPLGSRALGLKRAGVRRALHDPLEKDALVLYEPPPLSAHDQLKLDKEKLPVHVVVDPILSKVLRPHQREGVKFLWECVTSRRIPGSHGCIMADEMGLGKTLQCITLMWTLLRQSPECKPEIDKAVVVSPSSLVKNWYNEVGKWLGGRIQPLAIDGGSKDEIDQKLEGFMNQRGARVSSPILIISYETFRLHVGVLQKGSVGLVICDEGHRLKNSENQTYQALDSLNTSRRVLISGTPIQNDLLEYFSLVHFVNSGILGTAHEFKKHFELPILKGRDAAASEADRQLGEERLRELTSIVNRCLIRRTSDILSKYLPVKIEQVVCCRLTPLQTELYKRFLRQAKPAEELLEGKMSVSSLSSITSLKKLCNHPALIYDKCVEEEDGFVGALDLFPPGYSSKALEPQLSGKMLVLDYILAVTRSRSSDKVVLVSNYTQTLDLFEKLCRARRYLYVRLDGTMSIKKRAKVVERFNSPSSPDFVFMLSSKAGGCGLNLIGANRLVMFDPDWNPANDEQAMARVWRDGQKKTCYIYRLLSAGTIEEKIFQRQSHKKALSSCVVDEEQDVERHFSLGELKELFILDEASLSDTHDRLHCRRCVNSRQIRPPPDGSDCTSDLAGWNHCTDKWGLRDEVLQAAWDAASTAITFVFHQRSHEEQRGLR
# Rad54 DNA ctr = counter-screen for Rad54 inhibitors: DNA binding compounds | shares compounds with RAD54 branch | Acridine orange-DNA displacement, fluorescence polarization, 20 min | AC50, µM (highest dose often 35 µM), for inactives: top-dose activity change, negative = DNA binding | hit rate 8% among 460 | AID 651673;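 active = signal drop giving an AC50 within twice the top valid tested concentration of each sample, actives reach about 35 µM in these data; inactive = activity opposite to expected, plus the rest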;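 also: polarization loss reports compound binding to salmon sperm DNA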
# RAD52 DNA ctr = binds DNA, flagging false RAD52 inhibitor hits; AID 652128; Salmon sperm DNA/acridine orange FP displacement, DNA binding; AC50, µM; hit rate 8% among 1,000; shares compounds with RAD52 inh;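 active = fitted half-maximal concentration for signal loss at or below twice the highest dose tested, in every separate run, actives reach about 64 µM in these data; inconclusive = runs disagree, or flat partial signal loss, or poor fit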
# * hit, by the source's call; i = inactive; ? = inconclusive; / = not tested or not shown.
SMILES,CaV13 ICDI inh,FN deposition inh,RAD52 inh,N-glyco inh,RAD54 branch,Rad54 DNA ctr,others
COc1cccc(C(=O)Nc2nc(-c3ccc(S(=O)(=O)N4CCOCC4)cc3)cs2)c1,-1.0,/,/,-4.6,-3.9,/,
C[C@@H]1CN([C@@H](C)CO)C(=O)Cc2cc(NS(=O)(=O)c3cn(C)cn3)ccc2O[C@H]1CN(C)C(=O)Nc1ccc(C(F)(F)F)cc1,/,/,5.9,/,/,/,
O=S(=O)(N[C@@H]1CC[C@H](CCn2cc(C3(O)CCCC3)nn2)O[C@H]1CO)c1ccccc1,/,/,-9.6,/,3.4,/,
CCN(CC)CCNC(=O)c1cc2cc3ccc(OC)cc3nc2o1,-20.8,2.8,18.6,9.7,50.5*,-24.0%,
CCN(CC)S(=O)(=O)c1ccc(Cl)c(C(=O)Nc2nnc(C)s2)c1,-4.7,0.3,/,-0.1,?,-7.7%,
Oc1ccc(Nc2nc(N3CCCC3)c3ccccc3n2)cc1,-4.7,12.1,67.2*,53.2*,59.7*,i,RAD52 DNA ctr=i
COc1ccc(-c2cc(NC=O)c3ncc(-c4cccc(C(=O)NCCN(C)C)c4)n3c2)cn1,-5.5,/,81.0*,-6.1,94.6*,-10.8%,RAD52 DNA ctr=i
Cc1ccc2nc3c(c(Nc4ccc(O)cc4)c2c1)CCC3,-4.1,-3.3,45.7,13.3,66.6*,-1.0%,RAD52 DNA ctr=i
CCN1CCCC1CNC(=O)c1ccc2c(c1)NC(=O)/C(=C\c1ccc(OC)c(OC)c1)S2 (stereo not drawn),-10.7,17.4,72.9*,-7.2,68.9*,-3.5%,RAD52 DNA ctr=i
CCOCCCn1c(=N)c(C(=O)NCCN2CCOCC2)cc2c(=O)n3cccc(C)c3nc21,15.4,/,/,-1.6,68.8*,-15.2%,
COc1ccccc1Nc1nc(NCC2CCCO2)c2ccccc2n1 (stereo not drawn),-4.3,-1.6,-1.7,-2.8,67.5*,-9.6%,
COc1ccc2c3c([nH]c2c1)[C@H](CO)N(Cc1ccncc1)CC31CCN(Cc2ccc(-c3ccccn3)cc2)CC1,/,/,-47.6,/,/,/,
C[C@H]1CN([C@@H](C)CO)C(=O)c2cc(/C=C/c3ccccc3)cnc2O[C@H]1CN(C)C(=O)Nc1ccc(C(F)(F)F)cc1,/,-2.4,0.0,/,2.1,/,
CCCCN(C)C(=O)c1cc2cc3ccc(OC)cc3nc2o1,-20.1,5.7,-26.8,3.2,-3.3,/,
CCN(CC)CCCNC(=O)C1CCN(c2ncnc3c2sc2cccc(F)c23)CC1,-2.0,-9.9,41.9,2.8,53.5*,-0.9%,
CC(C)C#Cc1ccc2c(c1)O[C@@H](CN(C)C(=O)c1cccc(F)c1)[C@@H](C)CN([C@H](C)CO)S2(=O)=O,/,/,9.3,/,-3.1,/,
Cc1ccc(-c2nc(N3CCN(C)CC3)c3ccccc3n2)cc1,0.5,5.6,4.7,4.6,57.2*,-14.9%,
CN(C)c1ccc(Nc2nc(N)c3ccccc3n2)cc1,-4.4,-5.7,45.5,-19.7,21.9,/,RAD52 DNA ctr=i
COc1ccc(Nc2cc(C)nc3ccc(OC)cc23)cc1,-6.9,5.4,55.5*,19.3,64.0*,3.5%,RAD52 DNA ctr=i
COc1cc(-c2cnc3c(NC(C)=O)cc(-c4cccc(C(=O)NCCO)c4)cn23)cc(OC)c1OC,-6.1,-10.1,-7.5,9.3,1.4,/,
CCN1C(=O)CCN(C2CCCC2)c2nc(Nc3ccc(C(=O)NC4CCN(C)CC4)cc3OC)ncc21,-4.1,17.6,63.1*,55.0*,?,2.8%,RAD52 DNA ctr=i
Oc1ccc(C[C@H]2CN([C@@H](Cc3ccccc3)CN3CCCC3CN3C(=S)NC[C@@H]3Cc3ccccc3)C(=S)N2CC2CCCCC2)cc1 (stereo partly drawn),-6.4,-4.3,-19.9,/,/,/,
Cc1c(C)n(CCN(C)C)c2ccc(C(=O)OCCN(C)C)cc12,-8.7,15.9,102.8*,6.9,103.8*,i,RAD52 DNA ctr=i
CN1CCC[C@H]1CCNc1ccc2c(=O)c3ccccc3n(C)c2c1,-8.8,/,50.5*,8.2,89.9*,-10.3%,RAD52 DNA ctr=i
Cc1ccc(OCC(=O)Nc2cccc(-c3nnc(-c4ccccc4)o3)c2)c(C)c1,-4.8,4.8,/,-1.0,?,7.0%,
SMILES,CaV13 ICDI inh,FN deposition inh,RAD52 inh,N-glyco inh,RAD54 branch,Rad54 DNA ctr,others
COc1ccc(CCNC(=O)c2cc3c(=O)n4cccc(C)c4nc3n(CCCN3CCOCC3)c2=N)cc1,-8.6,-1.4,-11.8,0.2,58.8*,-12.3%,
CC(=O)N[C@@H]1CC[C@H](CC(=O)NCC2CCCCC2)O[C@H]1CO,/,9.9,2.9,/,-2.5,/,
Cc1cc(C)c2nc(C)cc(Nc3ccc(C(=O)NCCO)cc3)c2c1,-4.7,6.0,6.4,3.3,50.2*,-21.8%,
COc1ccc(S(=O)(=O)Nc2ccc3c(c2)C(=O)N([C@@H](C)CO)C[C@H](C)[C@H](CN(C)S(C)(=O)=O)O3)cc1,/,/,12.6,/,7.9,/,
O=C(/C=C/c1ccc(O)c(O)c1)c1ccccc1O,-10.5,-8.4,-48.0,6.3,0.4,/,
CN1CCN(c2nc(-c3cccc([N+](=O)[O-])c3)nc3ccccc23)CC1,-19.2,14.1,14.4,2.9,74.6*,-21.8%,RAD52 DNA ctr=i
Cc1cccn2c(=O)c3cc(C(=O)NCC4CCCO4)c(=N)n(C4CCCCC4)c3nc12 (stereo not drawn),12.3,-10.0,-51.7,1.2,?,-5.2%,
Fc1ccc(/C=N/n2c(C3CCCCC3)n[nH]c2=S)cc1,-5.6,0.1,-4.6,-0.3,5.3,/,
C=CCn1c(-c2csc(-c3ccccc3)n2)n[nH]c1=S,-5.7,/,/,1.5,-6.3,/,
CCCCN(C)CCNC(=O)c1cc2cc3ccc(OC)cc3nc2o1,-20.0,1.2,7.4,3.9,53.1*,-19.8%,
COC(=O)c1c(NC(=O)c2ccc([N+](=O)[O-])o2)sc2c1CCN(C(C)C)C2,-5.9,1.0,-11.7,4.9,68.0*,8.9%,
O=C(Nc1ccccc1Cl)N1CCN(c2ccc3nnc(-c4ccccc4)n3n2)CC1,/,/,/,7.6,3.3,/,
C[C@@H]1CN([C@H](C)CO)C(=O)Cc2cc(NC(=O)c3ccncc3)ccc2O[C@@H]1CN(C)S(=O)(=O)c1cccs1,/,-2.7,-12.2,/,-1.2,/,
CCOC(=O)c1c(NC(=O)CC)sc2c1CCN(Cc1ccccc1)C2,-3.3,4.8,11.0,-4.2,-5.9,/,
COc1ccc(S(=O)(=O)N[C@@H]2CC[C@H](CCNC(=O)c3ccccc3F)O[C@@H]2CO)cc1,/,/,-0.7,/,0.9,/,
CCOc1ccc(NCc2cccn2-c2nnc(N3CCC(C(=O)NCCCN4CCCCC4)CC3)s2)cc1,-7.3,-1.6,23.6,-4.7,8.5,/,
C[C@@H](O)Cc1cn(CC(=O)NCCCCCCCCCCC(=O)N2CCNCC2)nn1,-11.9,-17.2,20.4,-0.5,7.7,/,
CN1CCN(C2Cc3ccccc3Sc3cc(C(F)(F)F)ccc32)CC1 (stereo not drawn),-4.6,-8.0,36.1,/,/,/,
COc1cc(-c2cnc3c(NC=O)cc(-c4cccc(C(=O)NCCN(C)C)c4)cn23)cc(OC)c1OC,-4.1,9.1,93.2*,-1.8,101.5*,-2.1%,RAD52 DNA ctr=i
